From ChEMBL document CHEMBL4765243, “Discovery of Novel Bromophenol-Thiosemicarbazone Hybrids as Potent Selective Inhibitors of Poly(ADP-ribose) Polymerase-1 (PARP-1) for Use in Cancer” (J Med Chem, 2019)

Tests used:
SK-OV-3 [1] = assay: Antiproliferative activity against human SK-OV-3 cells assessed as cell growth inhibition at 20 uM incubated for 48 hrs by MTT assay relative to control; format: functional
Bel-7402 [2] = assay: Antiproliferative activity against human Bel-7402 cells assessed as cell growth inhibition at 20 uM incubated for 48 hrs by MTT assay relative to control; format: functional
HepG2 [3] = assay: Antiproliferative activity against human HepG2 cells assessed as cell growth inhibition at 20 uM incubated for 48 hrs by MTT assay relative to control; format: functional
Caco-2 [4] = assay: Antiproliferative activity against human Caco-2 cells assessed as cell growth inhibition at 20 uM incubated for 48 hrs by MTT assay relative to control; format: functional
[5] = Cytotoxicity against human HL7702 cells assessed as cell growth inhibition at 20 uM incubated for 48 hrs by MTT assay relative to control; format: cell-based; details: HL7702 (L02) cells
SK-OV-3 [6] = assay: Antiproliferative activity against human SK-OV-3 cells assessed as cell growth inhibition incubated for 48 hrs by MTT assay; format: functional, cell-based; details: SK-OV-3, 48 h
How it was run: (§1)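 Cells seeded in 96-well plates and exposed to compounds for 48 h; viability read by MTT. Each experiment repeated three times. SK-OV-3 grown in McCOY's 5A, Bel-7402 and HL-7702 in RPMI-1640, HepG2 in DMEM, Caco-2 in MEM.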

Bel-7402 [7] = assay: Antiproliferative activity against human Bel-7402 cells assessed as cell growth inhibition incubated for 48 hrs by MTT assay; format: functional, cell-based; details: Bel-7402, 48 h; how it was run: as §1
HepG2 [8] = assay: Antiproliferative activity against human HepG2 cells assessed as cell growth inhibition incubated for 48 hrs by MTT assay; format: functional, cell-based; details: HepG2, 48 h; how it was run: as §1
Caco-2 [9] = assay: Antiproliferative activity against human Caco-2 cells assessed as cell growth inhibition incubated for 48 hrs by MTT assay; format: functional, cell-based; details: Caco-2, 48 h; how it was run: as §1
L02 = assay: Cytotoxicity against human HL7702 cells assessed as cell growth inhibition incubated for 48 hrs by MTT assay; format: cell-based; details: L02, 48 h; how it was run: as §1
[10] = molecular target: T1, Poly [ADP-ribose] polymerase 1 (Homo sapiens, UniProt P09874); details: dose 100.0 nM, time 30.0 min
[11] = molecular target: T1, Poly [ADP-ribose] polymerase 1; assay: Inhibition of human recombinant GST-tagged PARP-1 expressed in Escherichia coli assessed as reduction in NAD+-dependent ADP ribosylation incubated for 30 mins in presence and NAD by resazurin dye based fluorescence analysis
[12] = molecular target: Poly [ADP-ribose] polymerase 2 (Homo sapiens, UniProt Q9UGN5); assay: Inhibition of human recombinant N-terminal GST-tagged PARP-2 expressed in Baculovirus infected Sf9 cells assessed as reduction in NAD+-dependent ADP ribosylation using histone mixture (H2A and H2B) as substrate in presence of activated DNA incubated for 30 mins by chemiluminescence assay
[13] = Selectivity index, ratio of IC50 for inhibition of human recombinant N-terminal GST-tagged PARP-2 to IC50 for inhibition of human recombinant GST-tagged PARP-1

T1 sequence (P09874 whole entry): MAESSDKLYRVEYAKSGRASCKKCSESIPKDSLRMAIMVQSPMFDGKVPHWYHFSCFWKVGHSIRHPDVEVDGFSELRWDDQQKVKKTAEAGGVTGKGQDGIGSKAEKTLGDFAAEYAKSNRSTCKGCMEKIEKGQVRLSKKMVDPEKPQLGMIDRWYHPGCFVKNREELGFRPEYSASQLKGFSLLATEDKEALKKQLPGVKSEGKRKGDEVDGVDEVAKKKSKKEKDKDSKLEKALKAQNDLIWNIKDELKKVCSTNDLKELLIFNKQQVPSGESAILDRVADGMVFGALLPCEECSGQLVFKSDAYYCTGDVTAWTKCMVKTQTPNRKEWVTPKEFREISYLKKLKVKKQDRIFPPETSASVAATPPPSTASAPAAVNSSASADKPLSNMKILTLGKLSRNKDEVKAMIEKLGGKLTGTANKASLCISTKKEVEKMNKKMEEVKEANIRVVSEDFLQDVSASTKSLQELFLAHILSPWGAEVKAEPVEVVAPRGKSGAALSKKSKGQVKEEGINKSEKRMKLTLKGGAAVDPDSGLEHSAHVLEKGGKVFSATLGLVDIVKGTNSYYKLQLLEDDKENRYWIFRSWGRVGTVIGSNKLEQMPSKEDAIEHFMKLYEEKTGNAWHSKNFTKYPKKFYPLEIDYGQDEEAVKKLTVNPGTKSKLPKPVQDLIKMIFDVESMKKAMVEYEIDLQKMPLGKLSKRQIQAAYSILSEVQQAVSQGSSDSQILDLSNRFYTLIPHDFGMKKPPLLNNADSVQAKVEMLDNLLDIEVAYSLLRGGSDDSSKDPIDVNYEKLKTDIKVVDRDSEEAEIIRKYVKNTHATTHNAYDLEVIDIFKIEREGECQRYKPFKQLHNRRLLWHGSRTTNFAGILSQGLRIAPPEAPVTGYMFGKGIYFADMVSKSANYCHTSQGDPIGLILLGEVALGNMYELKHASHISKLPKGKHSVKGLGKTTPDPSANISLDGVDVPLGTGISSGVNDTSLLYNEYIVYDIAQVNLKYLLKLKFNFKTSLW
Chain of Poly [ADP-ribose] polymerase 2 (Q9UGN5 whole entry): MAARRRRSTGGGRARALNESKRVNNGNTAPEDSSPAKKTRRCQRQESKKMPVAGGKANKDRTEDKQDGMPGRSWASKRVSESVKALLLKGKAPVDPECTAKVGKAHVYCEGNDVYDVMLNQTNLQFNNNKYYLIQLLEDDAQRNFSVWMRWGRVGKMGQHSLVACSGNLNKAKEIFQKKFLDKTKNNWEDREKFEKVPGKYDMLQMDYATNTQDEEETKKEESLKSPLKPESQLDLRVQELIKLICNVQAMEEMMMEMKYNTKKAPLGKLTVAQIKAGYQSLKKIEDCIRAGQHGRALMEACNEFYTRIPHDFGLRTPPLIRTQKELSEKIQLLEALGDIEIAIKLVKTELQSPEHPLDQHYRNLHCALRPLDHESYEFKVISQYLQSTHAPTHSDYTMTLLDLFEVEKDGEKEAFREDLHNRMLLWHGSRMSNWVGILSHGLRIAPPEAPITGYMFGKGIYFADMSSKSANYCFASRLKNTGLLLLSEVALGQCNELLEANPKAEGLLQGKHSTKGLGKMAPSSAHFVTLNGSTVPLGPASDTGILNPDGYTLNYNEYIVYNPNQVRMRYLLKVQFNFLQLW

IC50 (SK-OV-3 [6]) | IC50 (Bel-7402 [7]) | IC50 (HepG2 [8]) | IC50 (Caco-2 [9]) | inhibition [10] | IC50 [11] | IC50 [12] | Ratio IC50 [13] | Structure (SMILES) | inhibition at 20 µM (SK-OV-3 [1]) | inhibition at 20 µM (Bel-7402 [2]) | inhibition at 20 µM (HepG2 [3]) | inhibition at 20 µM (Caco-2 [4]) | inhibition at 48 h, 20 µM [5] | IC50 (L02)
5.12 µM | 12.3 µM | 7.08 µM | 9.34 µM | 45.9% | – | – | – | Oc1cc(/C=N/NC(=S)Nc2ccccc2)c(Br)c(Br)c1O | 54.6% | 73.1% | 72.9% | 76.4% | 94.5% | 5.65 µM
– | – | – | – | 44.1% | – | – | – | CNC(=S)N/N=C/c1cc(Br)c(OC)c(OC)c1 | 32.9% | 29.6% | 57.2% | 43.8% | 44.3% | –
19.2 µM | 19.6 µM | 16 µM | 16.4 µM | 37.1% | – | – | – | NC(=S)N/N=C/c1cc(O)c(O)c(Br)c1Br | 60.7% | 69.3% | 65.8% | 53.6% | 82.9% | 13.5 µM
– | – | – | – | 46.6% | – | – | – | COc1cc(/C=N/NC(=S)Nc2ccc(F)cc2)c(Br)c(Br)c1OC | 66.3% | 54.6% | 60.5% | 24.5% | 85.1% | –
– | – | – | – | 38.3% | – | – | – | COc1cc(/C=N/NC(=S)Nc2cccc(C(F)(F)F)c2)cc(Br)c1OC | 63.3% | 26% | 36.4% | 21% | 58.6% | –
15.3 µM | 13.9 µM | 13.4 µM | 10.1 µM | 38.2% | – | – | – | COc1cc(/C=N/NC(=S)Nc2ccc(Cl)cc2)c(Br)c(Br)c1OC | 81.2% | 51.5% | 62.7% | 44.8% | 85.5% | 3.5 µM
– | – | – | – | 23% | – | – | – | COc1cc(/C=N/NC(=S)Nc2cccc(C(F)(F)F)c2)c(Br)c(Br)c1OC | < 0% | 12.7% | 43.2% | 6.4% | 71.1% | –
– | – | – | – | 23.2% | – | – | – | COc1cc(/C=N/NC(N)=S)cc(Br)c1OC | < 0% | 17.6% | 61.1% | 18.9% | 2.11% | –
– | – | – | – | 34.8% | – | – | – | COc1ccc(/C=N/NC(N)=S)c(Br)c1O | 9.92% | 21.4% | 38.5% | 9.01% | 31.8% | –
– | – | – | – | 61% | 254 nM | > 1000 nM | > 3.94 | COc1cc(/C=N/NC(N)=S)c(Br)c(Br)c1O | 28% | 44.8% | 50.8% | 24.9% | < 0% | –
– | – | – | – | 28.1% | – | – | – | COc1ccc(/C=N/NC(N)=S)cc1O | – | – | – | – | – | –
– | – | – | – | 23.7% | – | – | – | COc1cc(/C=N/NC(=S)Nc2ccc(Oc3ccccc3)cc2)c(Br)c(Br)c1OC | 15% | < 0% | < 0% | < 0% | < 0% | –
– | – | – | – | 35.5% | – | – | – | COc1cc(/C=N/NC(=S)Nc2ccccc2)cc(Br)c1O | 56% | 25.3% | 62% | 62.9% | 40.7% | –
– | – | – | – | 30.2% | – | – | – | NC(=S)N/N=C/c1cc(O)c(O)c(Br)c1 | < 0% | < 0% | < 0% | 47.9% | 54.8% | –
9.25 µM | 30.2 µM | 25.7 µM | 9.97 µM | 43.8% | – | – | – | COc1cc(/C=N/NC(=S)Nc2ccccc2)c(Br)c(Br)c1OC | 90.4% | 50.3% | 54.6% | 14.2% | 86.4% | 22.6 µM
– | – | – | – | 12.5% | – | – | – | COc1cc(/C=N/NC(=S)Nc2ccccc2)c(Br)c(Br)c1O | 65.5% | 39.5% | 57.1% | 34.9% | 27.8% | –

IC50 (SK-OV-3 [6]) | IC50 (Bel-7402 [7]) | IC50 (HepG2 [8]) | IC50 (Caco-2 [9]) | inhibition [10] | IC50 [11] | IC50 [12] | Ratio IC50 [13] | Structure (SMILES) | inhibition at 20 µM (SK-OV-3 [1]) | inhibition at 20 µM (Bel-7402 [2]) | inhibition at 20 µM (HepG2 [3]) | inhibition at 20 µM (Caco-2 [4]) | inhibition at 48 h, 20 µM [5] | IC50 (L02)
– | – | – | – | 32.2% | – | – | – | CNC(=S)N/N=C/c1cc(OC)c(OC)c(Br)c1Br | 18.3% | 3.9% | 38.9% | < 0% | 63.4% | –
– | – | – | – | 18.2% | – | – | – | COc1cc(/C=N/NC(=S)Nc2ccccc2)cc(Br)c1OC | 55.5% | 75.2% | 40% | 67.1% | 72.1% | –
13.7 µM | 9.87 µM | 8.55 µM | 13.7 µM | 43.7% | – | – | – | CCOC(=O)c1ccc(NC(=S)N/N=C/c2cc(Br)c(OC)c(OC)c2)cc1 | 60.4% | 39.4% | 59.3% | 55.5% | 84% | 8.8 µM
– | – | – | – | 28% | – | – | – | COc1cc(/C=N/NC(N)=S)ccc1O | – | – | – | – | – | –
– | – | – | – | 37% | – | – | – | COc1cc(Br)c(/C=N/NC(=S)Nc2ccccc2)cc1OC | 41.3% | 19.3% | 67% | 25.7% | 78.7% | –
– | – | – | – | 42.6% | – | – | – | COc1cc(Br)c(/C=N/NC(N)=S)cc1OC | 20.8% | 18.3% | 37.6% | 8.65% | 42.5% | –
– | – | – | – | 40.7% | – | – | – | Oc1ccc(/C=N/NC(=S)Nc2ccccc2)cc1O | < 0% | 38.8% | < 0% | 78.2% | 76.4% | –
14 µM | 13.1 µM | 9.29 µM | 22.7 µM | 28% | – | – | – | Oc1cc(/C=N/NC(=S)Nc2ccccc2)cc(Br)c1O | 76.2% | 63.5% | 67.9% | 72% | 86.4% | 13.4 µM
– | – | – | – | 33% | – | – | – | COc1cc(/C=N/NC(=S)NCCCN2CCOCC2)cc(Br)c1OC | 37.7% | 39.4% | 35.2% | 36.9% | 24.7% | –
– | – | – | – | 20.6% | – | – | – | COc1cc(/C=N/NC(=S)Nc2ccccc2)ccc1O | 45.3% | 41% | 58.4% | 75.1% | 9.28% | –
– | – | – | – | 42.9% | – | – | – | COc1ccc(/C=N/NC(=S)Nc2ccccc2)c(Br)c1O | 62.1% | 36.4% | 65.6% | 82.4% | 46.9% | –
– | – | – | – | 37.5% | – | – | – | COc1ccc(/C=N/NC(=S)Nc2ccccc2)cc1O | 41.4% | 32.2% | 38% | 71.4% | 41.4% | –
– | – | – | – | 32.2% | – | – | – | COc1cc(/C=N/NC(=S)Nc2ccc(Cl)cc2)cc(Br)c1OC | 41.5% | 55.7% | 46.6% | 55.4% | 42.9% | –
– | – | – | – | 38.1% | – | – | – | COc1cc(/C=N/NC(=S)Nc2ccc(F)cc2)cc(Br)c1OC | 42.4% | 48.2% | 32.3% | 49.1% | 68.6% | –
– | – | – | – | 42.9% | – | – | – | COc1cc(/C=N/NC(N)=S)cc(Br)c1O | 21.6% | 32.3% | 29.6% | 35.6% | < 0% | –
– | – | – | – | 27.7% | – | – | – | COc1cc(/C=N/NC(=S)Nc2ccc(Oc3ccccc3)cc2)cc(Br)c1OC | 32.3% | 33.8% | < 0% | 76.3% | 75.9% | –
